In general, MIC refers to the lowest concentration that inhibits growth of the organism.

The source of these data is ChEMBL document CHEMBL1123883, “Structure-activity relationships in the 2-arylcarbapenem series: synthesis of 1-methyl-2-arylcarbapenems” (1987).

Assay [1] deals with Staphylococcus aureus. Kind of assay: Antibiotic activity was determined against Staphylococcus aureus (5). The format is functional. The essentials: (§1)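 Inhibitory concentrations against the strains of each species were expressed as a ratio to the inhibitory concentration of thienamycin, the reference carbapenem, in the same strains.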
The test system of assay [2] is Enterococcus. Kind of assay: Antibiotic activity was determined against Enterococcus (3). The format is functional. An outline of the steps:
as §1

Assay [3] has as its system Klebsiella sp. Kind of assay: Antibiotic activity was determined against Klebsiella species (5). The format is functional. The essentials: as §1
For assay [4], the system named is Pseudomonas aeruginosa. Kind of assay: Antibiotic activity was determined against Pseudomonas aeruginosa (5). It is filed as functional. An outline of the steps: as §1
Assay [5] has as its system Enterobacter. Kind of assay: Antibiotic activity was determined against Enterobacter species (6). The format is functional. The essentials:
as §1

Assay [6] deals with Proteus. The assay can be described thus: Antibiotic activity was determined against Proteus species (5). The format is functional, Proteus sp. An outline of the steps: as §1
The target of assay [7] is T1, Dipeptidase 1 (Homo sapiens) (UniProt P16444).
T1 sequence (whole entry): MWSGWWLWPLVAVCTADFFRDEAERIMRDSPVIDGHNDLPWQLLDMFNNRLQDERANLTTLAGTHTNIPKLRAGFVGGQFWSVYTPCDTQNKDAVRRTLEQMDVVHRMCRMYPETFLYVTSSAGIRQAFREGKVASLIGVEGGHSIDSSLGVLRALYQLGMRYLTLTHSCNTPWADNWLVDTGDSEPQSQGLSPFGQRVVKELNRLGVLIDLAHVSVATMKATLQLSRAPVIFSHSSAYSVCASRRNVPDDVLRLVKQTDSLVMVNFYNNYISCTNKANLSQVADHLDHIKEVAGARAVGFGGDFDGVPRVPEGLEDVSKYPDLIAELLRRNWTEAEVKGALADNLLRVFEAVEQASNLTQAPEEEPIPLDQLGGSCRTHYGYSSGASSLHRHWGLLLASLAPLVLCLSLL
Kind of assay: Susceptibility to mammalian dehydropeptidase DHP-1 relative to thienamycin.

For assay [8], the system named is Escherichia coli. Kind of assay: Antibiotic activity was determined against Escherichia coli(5). It is filed as functional. The essentials:
as §1

The subject of assay [9] is Serratia. The assay can be described thus: Antibiotic activity was determined against Serratia species (2). It is filed as functional. An outline of the steps: as §1

In brackets after ≈: the same amount, converted by molar mass.

`C[C@@H](O)[C@H]1C(=O)N2C(C(=O)[O-])=C(c3ccccc3)C[C@H]12.[K+]`: the MIC in assay [1] is 0.5 µg/mL; in assay [2], 5.7 µg/mL; in assay [3], 1.4 µg/mL; in assay [4], 0.03 µg/mL; in assay [5], 4.6 µg/mL; in [6], 10 µg/mL. Moreover, the MIC in assay [8] was 2.5 µg/mL; in assay [9], 10 µg/mL. Moreover, the Relative susceptibility in [7] was determined as 0.2.
`C[C@@H]1C(c2cccnc2)=C(C(=O)[O-])N2C(=O)[C@H]([C@@H](C)O)[C@@H]12.[K+]`: the MIC in assay [1] came to 0.15 µg/mL; in assay [2] it was 0.15 µg/mL; in assay [3], 2.5 µg/mL; in [4], 0.03 µg/mL; in assay [5], 5 µg/mL; in assay [6] it was 2.5 µg/mL. The figures for the MIC in assay [8] and in assay [9] were 3.5 µg/mL and 22 µg/mL, respectively. Besides, the Relative susceptibility in assay [7] was 0.1.
For the compound `O=C(O)C1=C(c2ccccc2)CC2CC(=O)N12` (stereo not given), the MIC in assay [1] is 0.02 µg/mL (≈ 0.0872 µM); in [2], 1 µg/mL (≈ 4.36 µM); in [3], 0.04 µg/mL (≈ 0.174 µM); in assay [4], 0.03 µg/mL (≈ 0.131 µM); in assay [5] it was 0.2 µg/mL (≈ 0.872 µM); in assay [6], 0.03 µg/mL (≈ 0.131 µM). Further, the MIC in assay [8] is 0.1 µg/mL (≈ 0.436 µM); in assay [9], 0.01 µg/mL (≈ 0.0436 µM). In [7], this compound came in with a Relative susceptibility of 0.35.
Take `CC(O)[C@H]1C(=O)N2C(C(=O)O)=C(c3ccc(CN)cc3)C[C@H]12` (stereo not given in full): the MIC was determined as 1.5 µg/mL (≈ 4.96 µM) in [1]; 9.2 µg/mL (≈ 30.4 µM) in [2]; 3.2 µg/mL (≈ 10.6 µM) in [3]; 0.3 µg/mL (≈ 0.992 µM) in [4]; 11 µg/mL (≈ 36.4 µM) in [5]; 6.5 µg/mL (≈ 21.5 µM) in assay [6]. Besides, the MIC in assay [8] was determined as 3.5 µg/mL (≈ 11.6 µM); in assay [9], 5.3 µg/mL (≈ 17.5 µM).
Turning to `C[C@@H](O)[C@H]1C(=O)N2C(C(=O)[O-])=C(c3ccccc3)[C@H](C)[C@H]12.[K+]`, the MIC in assay [1] amounted to 0.2 µg/mL; in [2], 2 µg/mL; in [3] it was 0.3 µg/mL; in assay [4], 0.02 µg/mL; in assay [5] it was 0.3 µg/mL; in assay [6] it was 3.5 µg/mL. Besides, the MIC in assay [8] is 0.5 µg/mL; in assay [9], 1 µg/mL. The Relative susceptibility in assay [7] was found to be 0.25.
Turning to `C[C@@H](O)[C@H]1C(=O)N2C(C(=O)O)=C(c3ccc(CN)nc3)C[C@H]12`, the MIC in assay [1] is 1.9 µg/mL (≈ 6.26 µM); in assay [2], 8 µg/mL (≈ 26.4 µM); in [3], 3 µg/mL (≈ 9.89 µM); in assay [4] it was 0.2 µg/mL (≈ 0.659 µM); in assay [5], 5.7 µg/mL (≈ 18.8 µM); in assay [6], 3.2 µg/mL (≈ 10.5 µM). The MIC in assay [8] worked out at 3 µg/mL (≈ 9.89 µM); in assay [9] it was 5.3 µg/mL (≈ 17.5 µM). For the same compound, the Relative susceptibility in assay [7] was 0.1.
Regarding `C[C@@H](O)[C@H]1C(=O)N2C(C(=O)[O-])=C(c3cccnc3)C[C@H]12.[K+]`, the MIC was 1.5 µg/mL in [1]; 6 µg/mL in assay [2]; 7 µg/mL in assay [3]; 0.05 µg/mL in [4]; 20 µg/mL in assay [5]; 17 µg/mL in assay [6]. The figures for the minimal inhibitory concentration (MIC) in assay [8] and in assay [9] were 9 µg/mL and 28 µg/mL, respectively. Besides, the Relative susceptibility in assay [7] turned out to be 0.4.
With `C[C@@H](O)[C@H]1C(=O)N2C(C(=O)[O-])=C(c3ccc(O)cc3)C[C@H]12.[K+]`, the MIC in [1] is 0.4 µg/mL; in [2], 7.5 µg/mL; in [3] it was 0.7 µg/mL; in [4], 0.06 µg/mL; in assay [5] it was 1.7 µg/mL; in assay [6] it was 8 µg/mL. The results for the MIC in assay [8] and in [9] were 2.8 µg/mL and 2.3 µg/mL, respectively. In assay [7], this compound returned a Relative susceptibility of 0.2.
In assay [7], `C[C@H](O)[C@H]1C(=O)N2C(C(=O)O)=C(c3ccc(CN)cc3)C[C@H]12` displayed a Relative susceptibility of 0.02.
With `C[C@@H](O)[C@H]1C(=O)N2C(C(=O)[O-])=C(c3ccc(CO)cc3)[C@H](C)[C@H]12.[K+]`, the MIC in assay [1] was found to be 0.2 µg/mL; in [2] it was 1.4 µg/mL; in [3], 0.7 µg/mL; in assay [4], 0.02 µg/mL; in assay [5], 1.1 µg/mL; in assay [6], 5.3 µg/mL. Besides, the MIC in [8] turned out to be 0.9 µg/mL; in [9], 1.2 µg/mL. Moreover, the Relative susceptibility in [7] stood at 0.22.
On to `C[C@@H](O)[C@H]1C(=O)N2C(C(=O)[O-])=C(c3ccc(CO)cc3)C[C@H]12.[K+]`, for which the MIC in assay [1] is 1 µg/mL; in assay [2], 5 µg/mL; in assay [3], 2.3 µg/mL; in assay [4] it was 0.02 µg/mL; in [5], 4 µg/mL; in [6], 15 µg/mL. Also, the MIC stood at 2 µg/mL in assay [8] and 7 µg/mL in assay [9]. Also, the Relative susceptibility in [7] turned out to be 0.28.
`O=C(O)C1=C(c2cccnc2)CC2CC(=O)N12` (stereo not given): the MIC in assay [1] was found to be 0.002 µg/mL (≈ 0.00869 µM); in [2], 0.15 µg/mL (≈ 0.652 µM); in assay [3], 0.02 µg/mL (≈ 0.0869 µM); in [4], 0.1 µg/mL (≈ 0.434 µM); in [5], 0.02 µg/mL (≈ 0.0869 µM); in assay [6], 0.03 µg/mL (≈ 0.13 µM). Moreover, the MIC in assay [8] and in assay [9] was 0.01 µg/mL (≈ 0.0434 µM) throughout. In addition, the Relative susceptibility in assay [7] stood at 0.3.
Take `C[C@@H](O)[C@H]1C(=O)N2C(C(=O)O)=C(SCCN)C[C@H]12` [THIENAMYCIN]: the MIC in assay [1] turned out to be 0.04 µg/mL (≈ 0.147 µM); in assay [2], 5 µg/mL (≈ 18.4 µM); in [3], 1.3 µg/mL (≈ 4.77 µM); in assay [4], 5.8 µg/mL (≈ 21.3 µM); in [5] it was 1.4 µg/mL (≈ 5.14 µM); in assay [6] it was 7.5 µg/mL (≈ 27.5 µM). Besides, the MIC turned out to be 0.3 µg/mL (≈ 1.1 µM) in assay [8] and 2.5 µg/mL (≈ 9.18 µM) in [9]. This compound showed a Relative susceptibility in [7] of 1.
As to `C[C@@H](O)[C@H]1C(=O)N2C(C(=O)O)=C(c3ccc(CN)cc3)[C@H](C)[C@H]12`, the MIC in [1] worked out at 0.4 µg/mL (≈ 1.26 µM); in assay [2], 3 µg/mL (≈ 9.48 µM); in assay [3] it was 1.7 µg/mL (≈ 5.37 µM); in assay [4], 0.13 µg/mL (≈ 0.411 µM); in [5], 2.5 µg/mL (≈ 7.9 µM); in assay [6], 2 µg/mL (≈ 6.32 µM). In addition, the MIC in assay [8] was 1.6 µg/mL (≈ 5.06 µM); in [9] it was 6.5 µg/mL (≈ 20.5 µM). Besides, the Relative susceptibility in assay [7] is 0.07.
Consider `C[C@@H](O)[C@H]1C(=O)N2C(C(=O)O)=C(c3ccc(CN)nc3)[C@H](C)[C@H]12`, for which the MIC came out at 0.5 µg/mL (≈ 1.58 µM) in assay [1]; 2.8 µg/mL (≈ 8.82 µM) in [2]; 2.8 µg/mL (≈ 8.82 µM) in [3]; 0.08 µg/mL (≈ 0.252 µM) in assay [4]; 3.5 µg/mL (≈ 11 µM) in [5]; 2.5 µg/mL (≈ 7.88 µM) in assay [6]. For the same compound, the MIC came out at 1.5 µg/mL (≈ 4.73 µM) in assay [8] and 3.2 µg/mL (≈ 10.1 µM) in [9]. Also, in assay [7], the Relative susceptibility is 0.16.
For the compound `C[C@@H](O)[C@H]1C(=O)N2C(C(=O)[O-])=C(c3cccnc3)[C@H](C)[C@H]12.[K+]`, the MIC in assay [1] turned out to be 1 µg/mL; in [2] it was 2.5 µg/mL; in [3] it was 7 µg/mL; in [4], 0.05 µg/mL; in [5] it was 13 µg/mL; in [6], 7 µg/mL. The MIC in [8] was 12 µg/mL; in assay [9], 13 µg/mL. The compound also gave a Relative susceptibility in assay [7] of 0.7.
